ChEMBL document CHEMBL2380254, “Optimization of tocotrienols as antiproliferative and antimigratory leads” (Eur J Med Chem, 2013)

Legend:
NCI-H322M = experiment: Growth inhibition of human NCI-H322M cells after 48 hrs by sulforhodamine B assay; assay type: functional
Procedure, shortened: (§1)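 NCI-60 panel cells grown in RPMI 1640 with 5% FBS and 2 mM L-glutamine, seeded at 5000–40,000 cells/well and preincubated 24 h. Five 10-fold dilutions (0.001–100 µM) from DMSO stocks were added for 48 h at 37 °C. Adherent cells were fixed with cold TCA (10% final) for 60 min at 4 °C, stained with 0.4% SRB, and read at 515 nm. GI50 was set where 100×(T−T0)/(C−T0)=50.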

SF-539 [1] = experiment: Growth inhibition of human SF539 cells after 48 hrs by sulforhodamine B assay; assay type: functional; settings: SF-539, 48 h; procedure, shortened: as §1
HOP-62 = experiment: Growth inhibition of human HOP62 cells assessed as cell growth at 10 uM after 48 hrs by sulforhodamine B assay; assay type: functional; settings: HOP-62, 48 h, read-out: Activity
Procedure, shortened: (§2)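 NCI-60 single-dose screen at 10 µM: cells in RPMI 1640 with 5% FBS, preincubated 24 h, then exposed 48 h at 37 °C. TCA fixation (16% final for suspension cells), SRB staining, absorbance 515 nm. Percent growth relative to time-zero and untreated control plates; negative values indicate cell kill.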

MDA-MB-468 = experiment: Growth inhibition of human MDA-MB-468 cells assessed as cell growth at 10 uM after 48 hrs by sulforhodamine B assay; assay type: functional; settings: MDA-MB-468, 48 h, read-out: Activity
Procedure, shortened: (§3)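 Single-dose NCI-60 screen: adherent cells in RPMI 1640 with 5% FBS were exposed to 10 µM for 48 h at 37 °C after a 24 h preincubation. They were fixed in situ with cold TCA (10% final), stained with 0.4% SRB in 1% acetic acid, solubilized in 10 mM Tris base, and read at 515 nm. Percent growth was taken relative to time-zero and control plates.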

HL-60(TB) = experiment: Growth inhibition of human HL-60(TB) cells assessed as cell growth at 10 uM after 48 hrs by sulforhodamine B assay; assay type: functional; settings: HL-60, 48 h, read-out: Activity
Procedure, shortened: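 NCI-60 single-dose screen run at 10 µM on HL-60(TB) suspension cells in RPMI 1640 with 5% FBS and 2 mM L-glutamine. Cells were preincubated for 24 h, with a time-zero plate fixed then. Exposure lasted 48 h at 37 °C. Settled cells were fixed with TCA (16% final), stained with SRB and read at 515 nm. Percent growth is relative to control and T0.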

COLO 205 [2] = experiment: Growth inhibition of human COLO205 cells assessed as cell growth at 10 uM after 48 hrs by sulforhodamine B assay; assay type: functional; settings: COLO 205, 48 h, read-out: Activity; procedure, shortened: as §2
DU-145 = experiment: Growth inhibition of human DU145 cells after 48 hrs by sulforhodamine B assay; assay type: functional; settings: DU-145, 48 h
Procedure, shortened: (§4)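 NCI-60 screen: cells in RPMI 1640 with 5% FBS and 2 mM glutamine, 5000–40,000 cells/well, preincubated 24 h. Five concentrations (10-fold dilutions; 100 to 0.001 µM) applied for 48 h at 37 °C. TCA fixation, SRB stain, absorbance at 515 nm. Time-zero plates included; GI50 where 100×(T−T0)/(C−T0)=50.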

BT-549 = experiment: Growth inhibition of human BT549 cells assessed as cell growth at 10 uM after 48 hrs by sulforhodamine B assay; assay type: functional; settings: BT-549, 48 h, read-out: Activity; procedure, shortened: as §2
SNB-19 = experiment: Growth inhibition of human SNB19 cells assessed as cell growth at 10 uM after 48 hrs by sulforhodamine B assay; assay type: functional; settings: SNB-19, 48 h, read-out: Activity
Procedure, shortened: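 Single-dose NCI-60 test at 10 µM. Cells were grown in RPMI 1640 with 5% FBS and 2 mM L-glutamine, preincubated 24 h, with T0 plates TCA-fixed. Exposure was 48 h at 37 °C, 5% CO2. Cells were fixed with cold TCA (final 10%, 4 °C, 60 min), stained with SRB and read at 515 nm. Percent growth was taken relative to T0 and untreated control; negative values denote cell kill.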

SF-295 = experiment: Growth inhibition of human SF295 cells after 48 hrs by sulforhodamine B assay; assay type: functional; settings: SF-295, 48 h; procedure, shortened: as §1
A498 = experiment: Growth inhibition of human A498 cells after 48 hrs by sulforhodamine B assay; assay type: functional; settings: A498, 48 h; procedure, shortened: as §4
SF-268 = experiment: Growth inhibition of human SF268 cells after 48 hrs by sulforhodamine B assay; assay type: functional; settings: SF-268, 48 h; procedure, shortened: as §1
MOLT-4 = experiment: Growth inhibition of human MOLT4 cells assessed as cell growth at 10 uM after 48 hrs by sulforhodamine B assay; assay type: functional; settings: MOLT-4, 48 h, read-out: Activity
Procedure, shortened: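 Single 10 µM dose applied to suspension cells in RPMI 1640 with 5% FBS and 2 mM L-glutamine for 48 h at 37 °C. Settled cells were fixed with 80% TCA (16% final), stained with SRB, and read at 515 nm. Percent growth was calculated against time-zero and untreated control optical densities.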

U-251 = experiment: Growth inhibition of human U251 cells after 48 hrs by sulforhodamine B assay; assay type: functional; settings: U-251, 48 h
Procedure, shortened: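 NCI-60 five-dose screen. Cells were grown in RPMI 1640 with 5% FBS and 2 mM L-glutamine, plated at 5000–40,000 cells/well and incubated 24 h before dosing, with T0 plates TCA-fixed. DMSO stocks were diluted to doses of […] and exposed 48 h at 37 °C, 5% CO2. Cells were fixed with cold TCA (final 10%, 60 min, 4 °C), stained with 0.4% SRB in 1% acetic acid for 10 min, solubilized in 10 mM trizma base and read at 515 nm. GI50 is where 100×(T−T0)/(C−T0)=50.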

SF-539 [3] = experiment: Growth inhibition of human SF539 cells assessed as cell growth at 10 uM after 48 hrs by sulforhodamine B assay; assay type: functional; settings: SF-539, 48 h, read-out: Activity; procedure, shortened: as §3
COLO 205 [4] = experiment: Growth inhibition of human COLO205 cells after 48 hrs by sulforhodamine B assay; assay type: functional; settings: COLO 205, 48 h; procedure, shortened: as §4
NCI-H226 = experiment: Growth inhibition of human NCI-H226 cells after 48 hrs by sulforhodamine B assay; assay type: functional; settings: NCI-H226, 48 h; procedure, shortened: as §1
[5] = Antiproliferative activity against mouse +SA cells by MTT assay; assay type: functional, cell-based; settings: +SA cell
Procedure, shortened: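 Mouse +SA mammary epithelial cells in serum-free DMEM/F12 with BSA, transferrin, insulin and EGF. Compounds from DMSO stock conjugated to BSA (overnight, 37 °C); 0–40 µM, final DMSO <0.1%. MTT 0.42 mg/mL for 4 h at 37 °C, isopropanol solubilization, OD 570 nm. Cell number from a standard curve; IC50 by non-linear regression.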

CAKI-1 = experiment: Growth inhibition of human CAKI-1 cells assessed as cell growth at 10 uM after 48 hrs by sulforhodamine B assay; assay type: functional; settings: CAKI-1, 48 h, read-out: Activity; procedure, shortened: as §2
NCI-H460 = experiment: Growth inhibition of human NCI-H460 cells after 48 hrs by sulforhodamine B assay; assay type: functional; settings: NCI-H460, 48 h; procedure, shortened: as §1
IGROV-1 = experiment: Growth inhibition of human IGROV1 cells after 48 hrs by sulforhodamine B assay; assay type: functional; settings: IGROV-1, 48 h; procedure, shortened: as §4

| Compound | GI50 (NCI-H322M) [nM] | GI50 (SF-539 [1]) [nM] | growth at 10 µM (HOP-62) [%] | growth at 10 µM (MDA-MB-468) [%] | growth at 10 µM (HL-60(TB)) [%] | growth at 10 µM (COLO 205 [2]) [%] | GI50 (DU-145) [nM] | growth at 10 µM (BT-549) [%] | growth at 10 µM (SNB-19) [%] | GI50 (SF-295) [nM] | GI50 (A498) [nM] | GI50 (SF-268) [nM] | growth at 10 µM (MOLT-4) [%] | GI50 (U-251) [nM] | growth at 10 µM (SF-539 [3]) [%] | GI50 (COLO 205 [4]) [nM] | GI50 (NCI-H226) [nM] | IC50 [5] [nM] | growth at 10 µM (CAKI-1) [%] | GI50 (NCI-H460) [nM] | also measured |
| --- | --- | --- | --- | --- | --- | --- | --- | --- | --- | --- | --- | --- | --- | --- | --- | --- | --- | --- | --- | --- | --- |
| CC(C)=CCC/C(C)=C/CC/C(C)=C/CC[C@]1(C)CCc2c3c(c(C)c(C)c2O1)OCN(CCCCCCCCO)C3 | 2700 | 3290 | 63.2 | -12.6 | 31 | 14.9 | 2980 | 109 | 73.6 | 3160 | 2320 | 2780 | 2.94 | 2610 | 72.6 | 2780 | 2790 | 1400 | 31.3 | 3250 | GI50 (IGROV-1): 2880 nM |
| COc1ccc(CCN2COc3cc(C)c4c(c3C2)CC[C@@](C)(CC/C=C(\C)CC/C=C(\C)CCC=C(C)C)O4)cc1OC | 2710 | 1960 | -34.3 | -25.4 | 15.4 | -72.5 | 1940 | 105 | 80.5 | 2010 | 1800 | 2130 | 0.05 | 1670 | 88.8 | 1790 | 2000 | 870 | 79.8 | 2180 | GI50 (IGROV-1): 2080 nM |
| CC(C)=CCC/C(C)=C/CC/C(C)=C/CC[C@]1(C)CCc2c3c(cc(C)c2O1)OCN(CCCO)C3 | 1870 | 1930 | -76.3 | -29 | 15.3 | -92.5 | 1900 | 92 | 4.52 | 1760 | 1460 | 2040 | -20.3 | 1720 | 74.4 | 1980 | 2310 | 1800 | 60.4 | 1930 | GI50 (IGROV-1): 1810 nM |
| CC(C)=CCC/C(C)=C/CC/C(C)=C/CC[C@]1(C)CCc2c3c(c(C)c(C)c2O1)OCN(CCCCCO)C3 | 6350 | 6260 | 114 | 87.4 | 37.2 | 68.7 | 6280 | 114 | 86.5 | 6120 | 5760 | 7130 | -24.8 | 5710 | 106 | 3390 | 6190 | 1700 | 70 | 5180 | GI50 (IGROV-1): 6180 nM |
